Experiments:
Plasmodium falciparum = assay: In vitro antimalarial activity against chloroquine-sensitive Plasmodium falciparum NF 54; assay type: functional, organism-based
In short: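 In vitro test run in quadruplicate for each set, with the value taken from a fitted dose–response curve. Artemisinin was run as a concurrent control (n = 10).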

Mus musculus [1] = assay: In vivo antimalarial activity in mice (Mus musculus) infected with Plasmodium berghei NY malaria parasite after intravenous administration for 4 days; assay type: functional; details: 96 h
In short: (§1)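 Mice infected with P. berghei NY were given drug intravenously or orally (per line) daily for 4 days, following a published protocol. The work was run as two separate groups of experiments, each with its own reference drugs.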

Mus musculus [2] = assay: In vivo antimalarial activity in mice (Mus musculus) infected with Plasmodium berghei NY malaria parasite after intravenous administration determined as parasite suppression at 10 mg/kg; assay type: functional; in short: as §1
Mus musculus [3] = assay: In vivo antimalarial activity in mice (Mus musculus) infected with Plasmodium berghei NY malaria parasite after oral administration for 4 days; assay type: functional; details: 96 h; in short: as §1
Mus musculus [4] = assay: In vivo antimalarial activity in mice (Mus musculus) infected with Plasmodium berghei NY malaria parasite after oral administration determined as parasite suppression at 10 mg/kg; assay type: functional; in short: as §1
Mus musculus [5] = assay: In vivo antimalarial activity in mice (Mus musculus) infected with Plasmodium berghei NY malaria parasite after intravenous administration for 4 days (Experiment 2); assay type: functional; details: 96 h; in short: as §1
Mus musculus [6] = assay: In vivo antimalarial activity in mice (Mus musculus) infected with Plasmodium berghei NY malaria parasite after intravenous administration determined as parasite suppression at 10 mg/kg (Experiment 2); assay type: functional; in short: as §1
Mus musculus [7] = assay: In vivo antimalarial activity in mice (Mus musculus) infected with Plasmodium berghei NY malaria parasite after intravenous administration for 4 days (Experiment 1); assay type: functional; details: 96 h; in short: as §1
Mus musculus [8] = assay: In vivo antimalarial activity in mice (Mus musculus) infected with Plasmodium berghei NY malaria parasite after intravenous administration determined as parasite suppression at 10 mg/kg (Experiment 1); assay type: functional; in short: as §1
Mus musculus [9] = assay: In vivo antimalarial activity in mice (Mus musculus) infected with Plasmodium berghei NY malaria parasite after oral administration determined as parasite suppression at 10 mg/kg (Experiment 2); assay type: functional
In short: (§2)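 P. berghei NY-infected mice dosed orally at 10 mg/kg body weight, following a previously published protocol. Read-out is % suppression of parasite growth. Two separate groups of experiments were run, each with its own concurrent reference drugs.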

Mus musculus [10] = assay: In vivo antimalarial activity in mice (Mus musculus) infected with Plasmodium berghei NY malaria parasite after oral administration for 4 days (Experiment 2); assay type: functional; details: 96 h
In short: (§3)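 P. berghei NY-infected mice given the compound orally once daily for 4 days, following a previously published protocol. Two separate groups of experiments were run, each with its own concurrent reference drugs.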

Mus musculus [11] = assay: In vivo antimalarial activity in mice (Mus musculus) infected with Plasmodium berghei NY malaria parasite after oral administration determined as parasite suppression at 10 mg/kg (Experiment 1); assay type: functional; in short: as §2
Mus musculus [12] = assay: In vivo antimalarial activity in mice (Mus musculus) infected with Plasmodium berghei NY malaria parasite after oral administration for 4 days (Experiment 1); assay type: functional; details: 96 h; in short: as §3

SMILES: C[C@H]1[C@@H](CC(O)(CO)C[C@H]2O[C@@H]3O[C@]4(C)CC[C@H]5[C@H](C)CC[C@@H]([C@H]2C)[C@@]35OO4)O[C@@H]2O[C@]3(C)CC[C@H]4[C@H](C)CC[C@@H]1[C@@]24OO3 (stereo partly specified)
- IC50 (Plasmodium falciparum): 0.59 nM

SMILES: C[C@@H]1CC[C@H]2[C@@H](C)C(CC3(CC4OC5O[C@]6(C)CC[C@H]7[C@H](C)CC[C@@H]([C@H]4C)C57OO6)CO3)OC3O[C@]4(C)CCC1C32OO4 (stereo partly specified)
- IC50 (Plasmodium falciparum): 2.8 nM

SMILES: C[C@@H]1CC[C@H]2[C@@H](C)C(=O)O[C@@H]3O[C@@]4(C)CC[C@@H]1[C@]32OO4 [ARTEMISININ]
- IC50 (Plasmodium falciparum): 9 nM

SMILES: C[C@@H]1CC[C@H]2[C@@H](C)C(CC(=O)CC3OC4O[C@]5(C)CC[C@H]6[C@H](C)CC[C@@H]([C@H]3C)C46OO5)OC3O[C@]4(C)CCC1C32OO4 (stereo partly specified)
- IC50 (Plasmodium falciparum): 0.91 nM

SMILES: C[C@@H]1CC[C@H]2[C@@H](C)C(CC(COC(=O)CCC(=O)O)CC3OC4O[C@]5(C)CC[C@H]6[C@H](C)CC[C@@H]([C@H]3C)C46OO5)OC3O[C@]4(C)CCC1C32OO4 (stereo partly specified)
- ED50 (Mus musculus [1]): 2.2 mg/kg/day
- ED90 (Mus musculus [1]): 6.3 mg/kg/day
- Parasite suppression (Mus musculus [2]): 81%
- ED50 (Mus musculus [3]): 9 mg/kg/day
- ED90 (Mus musculus [3]): 15 mg/kg/day
- IC50 (Plasmodium falciparum): 2 nM
- Parasite suppression (Mus musculus [4]): 79.2%

SMILES: C=C(CC1OC2O[C@]3(C)CCC4[C@H](C)CC[C@@H]([C@H]1C)C24OO3)CC1OC2O[C@]3(C)CC[C@H]4[C@H](C)CC[C@@H]([C@H]1C)C24OO3 (stereo partly specified)
- IC50 (Plasmodium falciparum): 24 nM

SMILES: C[C@@H]1CC[C@H]2[C@@H](C)C(CC(CO)CC3OC4O[C@]5(C)CC[C@H]6[C@H](C)CC[C@@H]([C@H]3C)C46OO5)OC3O[C@]4(C)CCC1C32OO4 (stereo partly specified)
- IC50 (Plasmodium falciparum): 0.87 nM

SMILES: C[C@@H]1CC[C@H]2[C@@H](C)C(CC(O)(COC(=O)CCC(=O)O)CC3OC4O[C@]5(C)CC[C@H]6[C@H](C)CC[C@@H]([C@H]3C)C46OO5)OC3O[C@]4(C)CCC1C32OO4 (stereo partly specified) [TERTIARY ALCOHOL PRIMARY SUCCINATEESTER]
- ED50 (Mus musculus [1]): 2.4 mg/kg/day
- ED90 (Mus musculus [1]): 11 mg/kg/day
- Parasite suppression (Mus musculus [2]): 83.4%
- ED50 (Mus musculus [3]): 4.8 mg/kg/day
- ED90 (Mus musculus [3]): 34 mg/kg/day
- IC50 (Plasmodium falciparum): 3 nM
- Parasite suppression (Mus musculus [4]): 55.4%

SMILES: C[C@@H]1CC[C@H]2[C@@H](C)C(CC(O)(CC3OC4O[C@]5(C)CC[C@H]6[C@H](C)CC[C@@H]([C@H]3C)C46OO5)c3ccc(C(=O)O)cc3)OC3O[C@]4(C)CCC1C32OO4 (stereo partly specified)
- IC50 (Plasmodium falciparum): 2.1 nM

SMILES: C[C@@H]1[C@H](OCc2ccc(C(=O)O)cc2)O[C@@H]2O[C@@]3(C)CC[C@@H]4[C@@H](C)CC[C@@H]1[C@]24OO3 (stereo in doubt) [ARTELINIC ACID]
- ED50 (Mus musculus [5]): 5.6 mg/kg/day
- ED90 (Mus musculus [5]): 43 mg/kg/day
- Parasite suppression (Mus musculus [6]): 42.4%
- ED50 (Mus musculus [7]): 11 mg/kg/day
- ED90 (Mus musculus [7]): 25 mg/kg/day
- Parasite suppression (Mus musculus [8]): 54.7%

SMILES: C[C@@H]1CC[C@H]2[C@@H](C)C(CC(O)(CC3OC4O[C@]5(C)CC[C@H]6[C@H](C)CC[C@@H]([C@H]3C)C46OO5)CS(=O)(=O)c3ccc(C(=O)O)cc3)OC3O[C@]4(C)CCC1C32OO4 (stereo partly specified)
- ED50 (Mus musculus [1]): 2.7 mg/kg/day
- ED90 (Mus musculus [1]): 10 mg/kg/day
- Parasite suppression (Mus musculus [2]): 83.4%
- ED50 (Mus musculus [3]): 7.5 mg/kg/day
- ED90 (Mus musculus [3]): 35 mg/kg/day
- IC50 (Plasmodium falciparum): 2.4 nM
- Parasite suppression (Mus musculus [4]): 46.1%

SMILES: C[C@H]1[C@H](OC(=O)CCC(=O)[O-])O[C@@H]2O[C@@]3(C)CC[C@H]4[C@H](C)CC[C@@H]1[C@@]24OO3.[Na+] [SODIUM ARESUNATE]
- Parasite suppression (Mus musculus [9]): 50.9%
- ED50 (Mus musculus [10]): 5.5 mg/kg/day
- ED90 (Mus musculus [10]): 70 mg/kg/day
- Parasite suppression (Mus musculus [11]): 52.8%
- ED50 (Mus musculus [12]): 10 mg/kg/day
- ED90 (Mus musculus [12]): 39 mg/kg/day

SMILES: C[C@@H]1CC[C@H]2[C@@H](C)C(CC(COC(=O)c3ccncc3)CC3OC4O[C@]5(C)CC[C@H]6[C@H](C)CC[C@@H]([C@H]3C)C46OO5)OC3O[C@]4(C)CCC1C32OO4 (stereo partly specified)
- IC50 (Plasmodium falciparum): 1.7 nM

— ChEMBL document CHEMBL1136720, “Orally active, antimalarial, anticancer, artemisinin-derived trioxane dimers with high stability and efficacy” (J Med Chem, 2003)
